Results reported in ChEMBL document CHEMBL1255347, “Multiclonal outbreak of Klebsiella pneumoniae producing extended-spectrum beta-lactamase CTX-M-2 and novel variant CTX-M-59 in a neonatal intensive care unit in Brazil” (2008).
≈ marks a conversion by molar mass, not a printed value.

Experiments:
Type in all cases: functional
Klebsiella pneumoniae [1] = experiment: Antimicrobial activity against CTX-M-2 producing Klebsiella pneumoniae with PFGE pulsotype A by Etest
How it was run: (§1)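 Clinical K. pneumoniae isolates from a neonatal ICU outbreak near São Paulo were typed by XbaI PFGE using Tenover criteria. Cultures were grown in LB broth at 37°C. Etest MICs followed the manufacturer's instructions, with cefotaxime and ceftazidime each tested with and without clavulanic acid.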

Klebsiella pneumoniae [2] = experiment: Antimicrobial activity against CTX-M-2 producing Klebsiella pneumoniae with PFGE pulsotype B by Etest; how it was run: as §1
Klebsiella pneumoniae [3] = experiment: Antimicrobial activity against CTX-M-59 producing Klebsiella pneumoniae with PFGE pulsotype C by Etest
Klebsiella pneumoniae [4] = experiment: Antimicrobial activity against SHV-5 producing Klebsiella pneumoniae with PFGE pulsotype D by Etest; how it was run: as §1
Klebsiella pneumoniae [5] = experiment: Antimicrobial activity against CTX-M-59 producing Klebsiella pneumoniae with PFGE pulsotype E by Etest
Klebsiella pneumoniae [6] = experiment: Antimicrobial activity against CTX-M-2 producing Klebsiella pneumoniae with PFGE pulsotype F by Etest
Klebsiella pneumoniae [7] = experiment: Antimicrobial activity against CTX-M-59 producing Klebsiella pneumoniae with PFGE pulsotype G by Etest; how it was run: as §1
Klebsiella pneumoniae [8] = experiment: Antimicrobial activity against CTX-M-2 producing Klebsiella pneumoniae with PFGE pulsotype H by Etest; how it was run: as §1
Klebsiella pneumoniae [9] = experiment: Antimicrobial activity against CTX-M-2 producing Klebsiella pneumoniae with PFGE pulsotype I by Etest
Klebsiella pneumoniae [10] = experiment: Antimicrobial activity against CTX-M-2 producing Klebsiella pneumoniae with PFGE pulsotype J by Etest
Escherichia coli [11] = experiment: Antimicrobial activity against Escherichia coli str. K-12 substr. DH10B harboring plasmid CTX-M-2; conditions: K-12 DH10B
How it was run: (§2)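 blaCTX-M PCR products were cut with XbaI/BamHI and cloned into pBC-SK(−), then electroporated into E. coli DH10B. Transformants were selected on LB agar with ampicillin 50 μg/ml and chloramphenicol 30 μg/ml, and sequences were confirmed. These clones were used for β-lactam MICs, with and without clavulanic acid.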

Escherichia coli [12] = experiment: Antimicrobial activity against Escherichia coli str. K-12 substr. DH10B harboring plasmid CTX-M-59; conditions: K-12 DH10B; how it was run: as §2
Klebsiella pneumoniae [13] = experiment: Antimicrobial activity against CTX-M-2 and TEM-1 producing Klebsiella pneumoniae transconjugants/transformants with PFGE pulsotype A by Etest
How it was run: (§3)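 The recipient was E. coli XL1-Blue Rifr NAr. Plasmids moved by broth mating, with transconjugants selected on LB agar containing ampicillin, rifampin and nalidixic acid, each at 50 μg/ml. Where mating failed, alkaline-lysis plasmid extracts were electroporated and selected on ampicillin 50 μg/ml. β-lactam MICs were read by Etest, with and without clavulanic acid.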

Klebsiella pneumoniae [14] = experiment: Antimicrobial activity against CTX-M-2 and TEM-1 producing Klebsiella pneumoniae transconjugants/transformants with PFGE pulsotype B by Etest; how it was run: as §3
Klebsiella pneumoniae [15] = experiment: Antimicrobial activity against CTX-M-59 and TEM-1 producing Klebsiella pneumoniae transconjugants/transformants with PFGE pulsotype C by Etest; how it was run: as §3
Klebsiella pneumoniae [16] = experiment: Antimicrobial activity against SHV-5 producing Klebsiella pneumoniae transconjugants/transformants with PFGE pulsotype D by Etest; how it was run: as §3
Klebsiella pneumoniae [17] = experiment: Antimicrobial activity against CTX-M-59 and TEM-1 producing Klebsiella pneumoniae transconjugants/transformants with PFGE pulsotype E by Etest; how it was run: as §3
Klebsiella pneumoniae [18] = experiment: Antimicrobial activity against CTX-M-2 and TEM-1 producing Klebsiella pneumoniae transconjugants/transformants with PFGE pulsotype F by Etest; how it was run: as §3
Klebsiella pneumoniae [19] = experiment: Antimicrobial activity against CTX-M-59 and TEM-1 producing Klebsiella pneumoniae transconjugants/transformants with PFGE pulsotype G by Etest; how it was run: as §3
Klebsiella pneumoniae [20] = experiment: Antimicrobial activity against CTX-M-2 and TEM-1 producing Klebsiella pneumoniae transconjugants/transformants with PFGE pulsotype H by Etest; how it was run: as §3
Klebsiella pneumoniae [21] = experiment: Antimicrobial activity against CTX-M-2 and TEM-1 producing Klebsiella pneumoniae transconjugants/transformants with PFGE pulsotype I by Etest; how it was run: as §3
Klebsiella pneumoniae [22] = experiment: Antimicrobial activity against CTX-M-2 and TEM-1 producing Klebsiella pneumoniae transconjugants/transformants with PFGE pulsotype J by Etest; how it was run: as §3

Compound	MIC (Klebsiella pneumoniae [1]) [µg/mL]	MIC (Klebsiella pneumoniae [2]) [µg/mL]	MIC (Klebsiella pneumoniae [3]) [µg/mL]	MIC (Klebsiella pneumoniae [4]) [µg/mL]	MIC (Klebsiella pneumoniae [5]) [µg/mL]	MIC (Klebsiella pneumoniae [6]) [µg/mL]	MIC (Klebsiella pneumoniae [7]) [µg/mL]	MIC (Klebsiella pneumoniae [8]) [µg/mL]	MIC (Klebsiella pneumoniae [9]) [µg/mL]	MIC (Klebsiella pneumoniae [10]) [µg/mL]	MIC (Escherichia coli [11]) [µg/mL]	MIC (Escherichia coli [12]) [µg/mL]	MIC (Klebsiella pneumoniae [13]) [µg/mL]	MIC (Klebsiella pneumoniae [14]) [µg/mL]	MIC (Klebsiella pneumoniae [15]) [µg/mL]	MIC (Klebsiella pneumoniae [16]) [µg/mL]	MIC (Klebsiella pneumoniae [17]) [µg/mL]	MIC (Klebsiella pneumoniae [18]) [µg/mL]	MIC (Klebsiella pneumoniae [19]) [µg/mL]	MIC (Klebsiella pneumoniae [20]) [µg/mL]	further results
C[C@H]1[C@H](NC(=O)/C(=N\OC(C)(C)C(=O)O)c2csc(N)n2)C(=O)N1S(=O)(=O)O [AZTREONAM]	24 (≈ 55.1 µM)	48 (≈ 110 µM)	32 (≈ 73.5 µM)	256 (≈ 588 µM)	32 (≈ 73.5 µM)	256 (≈ 588 µM)	64 (≈ 147 µM)	48 (≈ 110 µM)	24 (≈ 55.1 µM)	128 (≈ 294 µM)	12 (≈ 27.6 µM)	12 (≈ 27.6 µM)	> 256	256 (≈ 588 µM)	> 256	> 256	48 (≈ 110 µM)	> 256	> 256	> 256	MIC (Klebsiella pneumoniae [21]): > 256 µg/mL; MIC (Klebsiella pneumoniae [22]): > 256 µg/mL
GENTAMICIN	> 256	> 256	> 256	24	> 256	> 256	> 256	> 256	256				> 256	> 256	> 256	24	> 256	> 256	> 256	> 256	MIC (Klebsiella pneumoniae [21]): > 256 µg/mL; MIC (Klebsiella pneumoniae [22]): 128 µg/mL
CO/N=C(\C(=O)N[C@@H]1C(=O)N2C(C(=O)[O-])=C(C[N+]3(C)CCCC3)CS[C@H]12)c1csc(N)n1		128 (≈ 266 µM)	256 (≈ 533 µM)	4 (≈ 8.32 µM)		> 256	32 (≈ 66.6 µM)	> 256	256 (≈ 533 µM)	12 (≈ 25 µM)	4 (≈ 8.32 µM)	4 (≈ 8.32 µM)		256 (≈ 533 µM)		1.5 (≈ 3.12 µM)					
